Data from ChEMBL document CHEMBL1156597, “Structure-activity relationship of kahalalide F synthetic analogues” (J Med Chem, 2008).

What was measured:
SK-MEL-28 = assay: Cytotoxicity against human SK-MEL-28 cells after 48 hrs by SRB assay; assay type: functional, cell-based; details: Homo sapiens, SK-MEL-28, 48 h; for CC50: read-out: LC50 (the source's name)
Procedure, shortened: (§1)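 Cells grown in RPMI 1640 with 10% FBS and penicillin/streptomycin at 37 °C and 5% CO₂, trypsinized, then seeded at 5 × 10³/well. After 18 h drug-free attachment, samples in DMSO/EtOH/PBS (0.5:0.5:99) were added for 48 h continuous exposure. Cells were fixed with cold TCA (1 h, 4 °C) and stained with SRB (10 min). Tris-solubilized stain read at 490 nm. Triplicate wells, mean ± SD; GI₅₀ derived.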

PANC-1 = assay: Cytotoxicity against human PANC1 cells after 48 hrs by SRB assay; assay type: functional; details: PANC-1, 48 h; for CC50: read-out: LC50 (the source's name); procedure, shortened: as §1
HeLa = assay: Cytotoxicity against human HeLa cells after 48 hrs by SRB assay; assay type: functional; details: read-out: LC50 (the source's name); procedure, shortened: as §1
[1] = Cytotoxicity against human HeLa-APL cells after 48 hrs by SRB assay; assay type: functional; procedure, shortened: as §1
LoVo [2] = assay: Cytotoxicity against human doxorubicin resistant LoVo cells after 48 hrs by SRB assay; assay type: functional; details: for CC50: read-out: LC50 (the source's name); procedure, shortened: as §1
SK-BR-3 = assay: Cytotoxicity against human SKBR3 cells after 48 hrs by SRB assay; assay type: functional; details: SK-BR-3, 48 h; for GI50: read-out: GI50; for CC50: read-out: LC50 (the source's name); procedure, shortened: as §1
LNCaP = assay: Cytotoxicity against human LNcaP cells after 48 hrs by SRB assay; assay type: functional; details: for CC50: read-out: LC50 (the source's name); procedure, shortened: as §1
A549 = assay: Cytotoxicity against human A549 cells after 48 hrs by SRB assay; assay type: functional, cell-based; details: Homo sapiens, A549, 48 h; procedure, shortened: as §1
[3] = Cytotoxicity against human IGROV-ET cells after 48 hrs by SRB assay; assay type: functional; details: for CC50: read-out: LC50 (the source's name); procedure, shortened: as §1
LoVo [4] = assay: Cytotoxicity against human LoVo cells after 48 hrs by SRB assay; assay type: functional; details: for CC50: read-out: LC50 (the source's name)
HT-29 = assay: Cytotoxicity against human HT29 cells after 48 hrs by SRB assay; assay type: functional, cell-based; details: Homo sapiens, HT-29, 48 h; for CC50: read-out: LC50 (the source's name); procedure, shortened: as §1
[5] = Cytotoxicity against human IGROV cells after 48 hrs by SRB assay; assay type: functional; details: for CC50: read-out: LC50 (the source's name); procedure, shortened: as §1
DU-145 = assay: Cytotoxicity against human DU145 cells after 48 hrs by SRB assay; assay type: functional, cell-based; details: Homo sapiens, DU-145, 48 h; for CC50: read-out: LC50 (the source's name); procedure, shortened: as §1

Structure (SMILES) | GI50 (SK-MEL-28) | GI50 (SK-MEL-28; read-out: GI50) | CC50 (SK-MEL-28) | GI50 (PANC-1) | TGI (PANC-1) | CC50 (PANC-1) | CC50 (HeLa) | GI50 [1] | LC50 (concentration giving 50% net cell kill) [1] | TGI [1] | GI50 (LoVo [2]) | TGI (LoVo [2]) | CC50 (LoVo [2]) | TGI (SK-BR-3) | GI50 (SK-BR-3) | CC50 (SK-BR-3) | GI50 (LNCaP) | TGI (LNCaP) | CC50 (LNCaP) | LC50 (A549) | also measured
C/C=C1\NC(=O)[C@H](Cc2ccc(F)cc2)NC(=O)[C@@H](C(C)C)NC(=O)[C@@H]([C@H](C)CC)NC(=O)[C@H](NC(=O)[C@H](NC(=O)[C@H](CCCN)NC(=O)[C@H]2CCCN2C(=O)[C@H](NC(=O)[C@@H](NC(=O)[C@@H](NC(=O)[C@H](NC(=O)CC[C@@H](C)CC)C(C)C)[C@@H](C)O)C(C)C)C(C)C)[C@H](C)CC)[C@H](C)OC(=O)[C@H](C(C)C)NC1=O | 819 nM | 699 nM | 953 nM | 1460 nM | 1530 nM | 1580 nM | 2820 nM | 737 nM | 837 nM | 786 nM | 413 nM | 460 nM | 512 nM | 448 nM | 519 nM | 389 nM | 514 nM | 620 nM | 747 nM | 1040 nM | TGI (A549): 1030 nM; GI50 (A549; read-out: GI50): 1010 nM; GI50 [3]: 791 nM; GI50 ([3]; read-out: GI50): 971 nM; CC50 [3]: 649 nM; GI50 (LoVo [4]): 393 nM; TGI (LoVo [4]): 361 nM; CC50 (LoVo [4]): 330 nM; GI50 (HT-29): 452 nM; TGI (HT-29): 462 nM; CC50 (HT-29): 479 nM; GI50 [5]: 558 nM; GI50 ([5]; read-out: GI50): 812 nM; CC50 [5]: 381 nM; GI50 (DU-145): 893 nM; GI50 (DU-145; read-out: GI50): 891 nM; CC50 (DU-145): 893 nM
C/C=C1\NC(=O)[C@H](Cc2ccc(I)cc2)NC(=O)[C@@H](C(C)C)NC(=O)[C@@H]([C@H](C)CC)NC(=O)[C@H](NC(=O)[C@H](NC(=O)[C@H](CCCN)NC(=O)[C@H]2CCCN2C(=O)[C@H](NC(=O)[C@@H](NC(=O)[C@@H](NC(=O)[C@H](NC(=O)CC[C@@H](C)CC)C(C)C)[C@@H](C)O)C(C)C)C(C)C)[C@H](C)CC)[C@H](C)OC(=O)[C@H](C(C)C)NC1=O | 202 nM | 160 nM | 354 nM | 1200 nM | 1300 nM | 1410 nM | 156 nM | 313 nM | 605 nM | 416 nM | 134 nM | 183 nM | 225 nM | 315 nM | 305 nM | 327 nM | 345 nM | 512 nM | 686 nM | 181 nM | GI50 (A549): 203 nM; GI50 (A549; read-out: GI50): 226 nM; GI50 [3]: 955 nM; GI50 ([3]; read-out: GI50): 1190 nM; CC50 [3]: 776 nM; GI50 (LoVo [4]): 365 nM; TGI (LoVo [4]): 361 nM; CC50 (LoVo [4]): 358 nM; GI50 (HT-29): 396 nM; TGI (HT-29): 407 nM; CC50 (HT-29): 423 nM; GI50 [5]: 394 nM; GI50 ([5]; read-out: GI50): 670 nM; CC50 [5]: 179 nM; GI50 (DU-145): 131 nM; GI50 (DU-145; read-out: GI50): 148 nM; CC50 (DU-145): 117 nM
C/C=C1\NC(=O)[C@H](Cc2ccc([N+](=O)[O-])cc2)NC(=O)[C@@H](C(C)C)NC(=O)[C@@H]([C@H](C)CC)NC(=O)[C@H](NC(=O)[C@H](NC(=O)[C@H](CCCN)NC(=O)[C@H]2CCCN2C(=O)[C@H](NC(=O)[C@@H](NC(=O)[C@@H](NC(=O)[C@H](NC(=O)CC[C@@H](C)CC)C(C)C)[C@@H](C)O)C(C)C)C(C)C)[C@H](C)CC)[C@H](C)OC(=O)[C@H](C(C)C)NC1=O | 235 nM | 188 nM | 436 nM | 1290 nM | 1430 nM | 1580 nM | 185 nM | 569 nM | 783 nM | 700 nM | 90.4 nM | 141 nM | 209 nM | 406 nM | 366 nM | 451 nM | 482 nM | 511 nM | 669 nM | 891 nM | GI50 (A549): 724 nM; GI50 (A549; read-out: GI50): 562 nM; GI50 [3]: 811 nM; GI50 ([3]; read-out: GI50): 1050 nM; CC50 [3]: 636 nM; GI50 (LoVo [4]): 317 nM; TGI (LoVo [4]): 314 nM; CC50 (LoVo [4]): 311 nM; GI50 (HT-29): 419 nM; TGI (HT-29): 411 nM; CC50 (HT-29): 409 nM; GI50 [5]: 417 nM; GI50 ([5]; read-out: GI50): 682 nM; CC50 [5]: 197 nM; TGI (DU-145): 3.64 µM; GI50 (DU-145; read-out: GI50): 261 nM; CC50 (DU-145): 561 nM
